According to ChEMBL document CHEMBL4145496, “In vitro antiplasmodial efficacy of synthetic coumarin-triazole analogs” (Eur J Med Chem, 2018):
In brackets after ≈: the same amount, converted by molar mass. Activity calls are given as the source filed them. No cut-off for these calls is given here.

Legend:
[1] = test system: Plasmodium falciparum; assay: Antimalarial activity against chloroquine-sensitive Plasmodium falciparum 3D7 erythrocytic stage after 48 hrs by Giemsa staining-based microscopic analysis; format: functional, organism-based; conditions: 3D7, 48 h
In short: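 Parasites kept in human O+ erythrocytes in RPMI 1640 with HEPES, NaHCO3, L-glutamine, gentamicin and Albumax II, under 3% O2/4% CO2/93% N2 at 37 °C. DMSO stocks (1 mg/ml) diluted into gentamicin-free RPMI. Graded concentrations for 48 h at 37 °C, medium changed at 24 h, in triplicate. Parasites counted per about 4000 erythrocytes on Giemsa thin smears. IC50 taken from semi-log plots.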

[2] = Cytotoxicity against human HuH7 cells assessed as reduction in cell viability after 72 hrs by MTT assay; format: cell-based, Huh-7
In short: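 Huh-7 monolayers grown in DMEM at 37 °C in 5% CO2. Cells seeded at about 20,000 per well and left 24 h, then given fresh medium containing 1, 10, 20, 30, 50 or 100 μg/mL compound for 72 h. Viability read by MTT, absorbance at 570 nm.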

[3] = target: DNA gyrase (Escherichia coli) (UniProt P0AES6+P0AES4); assay: Inhibition of Escherichia coli DNA gyrase assessed as inhibition of enzyme-mediated supercoiling of relaxed pHOT1 DNA substrate at IC50 after 1 hr by ethidium bromide staining based agarose gel electrophoresis; format: protein-complex assay

Structure (SMILES)	IC50 [1] [µg/mL]	CC50 at 72 h [2] [µg/mL]	inhibition [3]
Cc1cc(=O)oc2cc(OCc3cn(-c4ccc(F)cc4)nn3)ccc12	6.43 (≈ 18.3 µM)	> 100	
COC(=O)Cn1cc(COc2ccc3c(C)cc(=O)oc3c2)nn1	3.3 (≈ 10 µM)	> 100	
COc1cc(-n2cc(COc3ccc4c(C)cc(=O)oc4c3)nn2)cc(OC)c1OC	11.1 (≈ 26.1 µM)	> 100	
Cc1cc(=O)oc2cc(OCc3cn(-c4ccc(OC(F)(F)F)cc4)nn3)ccc12	5 (≈ 12 µM)	> 100	
CC(=O)Nc1ccc(-n2cc(COc3ccc4c(C)cc(=O)oc4c3)nn2)cc1	4.16 (≈ 10.7 µM)	> 100	
COc1ccc(-n2cc(COc3ccc4c(C)cc(=O)oc4c3)nn2)c(OC)c1	0.763 (≈ 1.94 µM)	> 100	Active
Cc1cc(=O)oc2cc(OCc3cn(Cc4ccccc4)nn3)ccc12	6.4 (≈ 18.4 µM)	> 100	
Cc1cc(=O)oc2cc(OCc3cn(-c4ccnc5cc(Cl)ccc45)nn3)ccc12	10.6 (≈ 25.3 µM)	> 100	
Cc1cc(F)ccc1-n1cc(COc2ccc3c(C)cc(=O)oc3c2)nn1	12.8 (≈ 35 µM)	> 100	
Cc1cc(=O)oc2cc(OCc3cn(-c4ccc(F)c(Cl)c4)nn3)ccc12	7.43 (≈ 19.3 µM)	> 100	
Cc1cc(=O)oc2cc(OCc3cn(-c4ccc(Oc5ccccc5)cc4)nn3)ccc12	4.56 (≈ 10.7 µM)	> 100	
Cc1cc(=O)oc2cc(OCc3cn(Cc4ccc([N+](=O)[O-])cc4)nn3)ccc12	2.23 (≈ 5.68 µM)	> 100	
Cc1cc(=O)oc2cc(OCc3c[nH]nn3)ccc12	1.82 (≈ 7.06 µM)	> 100	
Cc1cc(=O)oc2cc(OCc3cn(-c4ccc(F)cc4F)nn3)ccc12	15.4 (≈ 41.7 µM)	> 100	
Cc1cc(=O)oc2cc(OCc3cn(-c4ccccc4Cl)nn3)ccc12	8.94 (≈ 24.3 µM)	> 100	
Cc1cc(=O)oc2cc(OCc3cn(-c4cccc(F)c4)nn3)ccc12	9.46 (≈ 26.9 µM)	> 100	
Cc1cc(=O)oc2cc(OCc3cn(-c4ccccc4[N+](=O)[O-])nn3)ccc12	6.86 (≈ 18.1 µM)	> 100	
Cc1cc(=O)oc2cc(OCc3cn(-c4ccccc4F)nn3)ccc12	2.48 (≈ 7.06 µM)	> 100	
Cc1cc(C)cc(-n2cc(COc3ccc4c(C)cc(=O)oc4c3)nn2)c1	0.893 (≈ 2.47 µM)	> 100	Active
Cc1cc(=O)oc2cc(OCc3cn(-c4ccc(Cl)cc4)nn3)ccc12	8.43 (≈ 22.9 µM)	> 100	
Cc1cc(=O)oc2cc(OCc3cn(CCO)nn3)ccc12	3.36 (≈ 11.2 µM)	> 100	
Cc1ccc(-n2cc(COc3ccc4c(C)cc(=O)oc4c3)nn2)c(Cl)c1	1.5 (≈ 3.92 µM)	> 100	Active
